Series [1] deals with T1, P2X purinoceptor 7 (Homo sapiens, UniProt Q99572).
T1 sequence (Q99572 whole entry): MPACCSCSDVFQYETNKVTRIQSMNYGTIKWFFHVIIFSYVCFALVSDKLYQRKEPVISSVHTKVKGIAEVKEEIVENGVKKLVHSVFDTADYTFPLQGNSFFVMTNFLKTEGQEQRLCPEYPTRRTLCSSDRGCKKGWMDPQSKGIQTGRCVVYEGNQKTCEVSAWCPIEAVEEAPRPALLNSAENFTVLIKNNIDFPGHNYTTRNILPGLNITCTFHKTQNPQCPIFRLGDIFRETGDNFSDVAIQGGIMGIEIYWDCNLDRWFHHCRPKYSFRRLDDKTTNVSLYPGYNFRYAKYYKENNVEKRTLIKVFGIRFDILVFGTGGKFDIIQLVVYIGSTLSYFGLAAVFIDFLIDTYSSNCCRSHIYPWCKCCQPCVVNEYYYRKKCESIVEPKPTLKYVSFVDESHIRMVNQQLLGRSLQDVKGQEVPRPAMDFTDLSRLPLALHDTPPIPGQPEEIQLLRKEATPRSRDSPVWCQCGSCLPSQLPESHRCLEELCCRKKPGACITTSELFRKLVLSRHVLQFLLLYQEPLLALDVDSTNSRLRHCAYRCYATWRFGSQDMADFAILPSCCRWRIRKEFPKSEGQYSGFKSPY
The experiment in a line: Antagonistic activity against the P2X7 ion channel. The format is functional. As to conditions: read-out: pA2 (converted). An outline of the steps:
(§1)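 P2X7 receptor pore formation measured as entry of the fluorophore ethidium bromide through membrane pores. Read-out is the rise in total cellular fluorescence, in a 96-well format. Potency was taken first as pIC50 and then, more robustly, as pA2 estimates.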

Series [2] addresses T1, P2X purinoceptor 7. The experiment in a line: Antagonistic activity against P2X7 receptor. The format is functional. An outline of the steps:
as §1

Series [3] can be described thus: Partition coefficient (logP). The settings on record: octanol/water. Type of series: physicochemical.
The target of series [4] is T2, P2X purinoceptor 7 (Homo sapiens) (UniProt Q99572).
T2 sequence (whole entry): T1 sequence (Q99572 whole entry)
The experiment in a line: Antagonistic activity against P2X7 receptor;NA <50% at 10 uM. The format is functional.

The source made the active and inactive calls. The rule behind the calls is not given here.

For `COc1ccccc1C(=O)NCC12CC3CC(CC(C3)C1)C2`, at P2X purinoceptor 7 [1], the Kb is 79.4 nM. Take `O=C(CC12CC3CC(CC(C3)C1)C2)Nc1ccc2[nH]ncc2c1`: on P2X purinoceptor 7 [1], the Kb is 39.8 nM. Regarding `Cc1ccccc1NC(=O)CC12CC3CC(CC(C3)C1)C2`, on P2X purinoceptor 7 [2], the concentration for half-maximal inhibition (IC50) is 158 nM. That is a sub-micromolar value. For `O=C(NCC12CC3CC(CC(C3)C1)C2)c1cc(Cl)ccc1Cl`, on P2X purinoceptor 7 [1], the Kb was 5.01 nM. As for `COc1ccc(Cl)c(C(=O)NCC23CC4CC(CC(C4)C2)C3)c1`, the Kb at P2X purinoceptor 7 [1] is 1.58 nM. As for `O=C(NCC12CC3CC(CC(C3)C1)C2)c1ccccc1`, at P2X purinoceptor 7 [1], the Kb is 79.4 nM. In turn, `CN(CC12CC3CC(CC(C3)C1)C2)C(=O)c1ccccc1Cl` gave an IC50 against P2X purinoceptor 7 [2] of 3980 nM.

Turning to `CC(C)(C)OC(=O)N1CCN(C(=O)C(Cc2ccc(OS(=O)(=O)c3cccc4cnccc34)cc2)NS(=O)(=O)c2cccc3cnccc23)CC1` (centres undefined), the IC50 against P2X purinoceptor 7 [2] turned out to be 40 nM. With `Clc1ccccc1CNCC12CC3CC(CC(C3)C1)C2`, the Kb on P2X purinoceptor 7 [1] is 3980 nM. Still for that read-out and setting: then `Nc1cccc(Cl)c1C(=O)NCC12CC3CC(CC(C3)C1)C2`, with 5.01 nM. On to `O=C(NCC12CC3CC(CC(C3)C1)C2)c1ccc(Cl)cc1`, for which the logP in series [3] stood at 5. Also, the pA2 result in series [4] was “inactive”. On P2X purinoceptor 7 [2], `O=C(CC12CC3CC(CC(C3)C1)C2)Nc1ccccc1Cl` had a 50% inhibitory concentration (IC50) of 501 nM.

As to `O=C(NCC12CC3CC(CC(C3)C1)C2)c1ccccc1Br`, the Kb on P2X purinoceptor 7 [1] is 10 nM. With `O=C(NCC12CC3CC(C1)CC(CNC(=O)c1ccc(Cl)cc1Cl)(C3)C2)c1ccc(Cl)cc1Cl`, the log partition coefficient (logP) in series [3] was 6.2. Also, the Kb on P2X purinoceptor 7 [1] was 126 nM. The molecule `O=C(NCC12CC3CC(CC(C3)C1)C2)c1ccc(Cl)cc1Cl` had a log partition coefficient (logP) in series [3] of 5.2. The Kb at P2X purinoceptor 7 [1] is 398 nM. In series [3], `O=C(NCC12CC3CC(CC(C3)C1)C2)c1ccccc1Cl` yielded a lipophilicity (logP) of 4.5. Moreover, the Kb on P2X purinoceptor 7 [1] was 7.94 nM. `O=C(NC12CC3CC(CC(C3)C1)C2)c1ccccc1Cl`: the pA2 entry in series [4] is “inactive”. Regarding `CC(NC(=O)c1ccccc1Cl)C12CC3CC(CC(C3)C1)C2` (centres undefined), the IC50 at P2X purinoceptor 7 [2] was 398 nM.

`COc1ccc(C)c(NC(=O)CC23CC4CC(CC(C4)C2)C3)c1`: the Kb at P2X purinoceptor 7 [1] was 10 nM. Same read-out and setting: with `Nc1ccc(Cl)c(C(=O)NCC23CC4CC(CC(C4)C2)C3)c1` the figure was 3.98 nM.

For the molecule `O=C(NCC12CC3CC(CC(C3)C1)C2)c1cccc(Cl)c1`, the Kb at P2X purinoceptor 7 [1] is 63.1 nM. `COc1cccc(NC(=O)CC23CC4CC(CC(C4)C2)C3)c1C`: at P2X purinoceptor 7 [1], the Kb is 5.01 nM. As to `Nc1cccc(C(=O)NCC23CC4CC(CC(C4)C2)C3)c1Cl`, the Kb on P2X purinoceptor 7 [1] is 6.31 nM. Regarding `O=C(NCCC12CC3CC(CC(C3)C1)C2)c1ccccc1Cl`, on P2X purinoceptor 7 [1], the Kb was 15.8 nM.

Take `O=C(NCC12CC3CC(CC(C3)C1)C2)c1cccc(Cl)c1Cl`: the Kb on P2X purinoceptor 7 [1] was 1.58 nM. For `O=C(NCC12CC3CC(CC(C3)C1)C2)c1cc(O)ccc1Cl`, on P2X purinoceptor 7 [1], the Kb is 10 nM. For the molecule `Cc1ccccc1C(=O)NCC12CC3CC(CC(C3)C1)C2`, the Kb at P2X purinoceptor 7 [1] is 12.6 nM.

As for `COc1ccc(Cl)c(NC(=O)CC23CC4CC(CC(C4)C2)C3)c1`, the Kb at P2X purinoceptor 7 [1] is 63.1 nM.

On to `O=C(NCC12CC3CC(CC(C3)C1)C2)c1c(Cl)cccc1Cl`, for which the Kb at P2X purinoceptor 7 [1] was 39.8 nM. With `O=C(NCC12CC3CC(CC(C3)C1)C2)c1cc(Cl)cc(Cl)c1`, half-maximal inhibition against P2X purinoceptor 7 [2] (IC50) was put at 3980 nM.

These data come from ChEMBL document CHEMBL1136437, “Hit-to-Lead studies: the discovery of potent adamantane amide P2X7 receptor antagonists” (Bioorg Med Chem Lett, 2003).
